According to ChEMBL document CHEMBL1129585, “Synthesis and biological activity of conformationally restricted analogs of milnacipran: (1S,2R)-1-phenyl-2-[(S)-1-aminopropyl]-N,N-diethylcyclopropanecarboxami de, an efficient noncompetitive N-methyl-D-aspartic acid receptor antagonist” (J Med Chem, 1996):

Target: Sodium-dependent serotonin transporter (Rattus norvegicus, UniProt P31652)
Assay: Inhibition of [3H]-paroxetine binding on serotonin transporter of rat cerebral cortical synaptic membrane
Settings: not given
How it was run: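 Rat cerebral cortical synaptic membranes incubated with test agent at various concentrations, [³H]paroxetine 2 nM, in 50 mM Tris-HCl pH 7.4 with 120 mM NaCl and 5 mM KCl, 20 °C for 45 min. Stopped by rapid filtration on polyethylenimine-presoaked glass-fiber filters, washed with cold Tris-HCl. Bound radioactivity counted. Result given as Ki.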

Sequence of Sodium-dependent serotonin transporter (P31652 whole entry): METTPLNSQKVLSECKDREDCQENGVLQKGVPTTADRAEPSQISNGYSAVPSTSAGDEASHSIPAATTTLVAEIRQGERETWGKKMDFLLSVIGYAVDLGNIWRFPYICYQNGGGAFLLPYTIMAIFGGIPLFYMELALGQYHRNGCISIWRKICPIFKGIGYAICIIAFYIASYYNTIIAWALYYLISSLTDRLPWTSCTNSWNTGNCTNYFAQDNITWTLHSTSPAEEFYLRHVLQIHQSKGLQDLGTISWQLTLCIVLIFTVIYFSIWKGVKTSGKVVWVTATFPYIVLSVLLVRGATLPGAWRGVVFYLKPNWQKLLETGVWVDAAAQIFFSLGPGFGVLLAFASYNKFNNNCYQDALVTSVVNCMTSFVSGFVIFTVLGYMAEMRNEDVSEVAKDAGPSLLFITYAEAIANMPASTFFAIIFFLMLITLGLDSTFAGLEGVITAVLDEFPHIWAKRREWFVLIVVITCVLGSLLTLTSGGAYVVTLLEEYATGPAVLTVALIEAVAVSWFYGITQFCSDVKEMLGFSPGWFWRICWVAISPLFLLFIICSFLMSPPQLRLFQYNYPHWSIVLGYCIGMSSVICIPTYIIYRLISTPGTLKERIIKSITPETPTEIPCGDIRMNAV

Going from `CCC(N)[C@H]1C[C@]1(C(=O)N(CC)CC)c1ccccc1` (stereo in doubt; form 2) to `CCC(N)[C@@H]1C[C@@]1(C(=O)N(CC)CC)c1ccccc1` (stereo in doubt; 2b), the Ki falls from over 100000 nM to 24000 nM.

Compared with `CCN(CC)C(=O)[C@@]1(c2ccccc2)C[C@H]1C(C)N` (stereo in doubt; 2a), `CCN(CC)C(=O)[C@]1(c2ccccc2)C[C@@H]1C(C)N` (stereo in doubt; form 1) is higher in Ki: 14 nM for the first, over 100000 nM for the second. The first binds more tightly here.

Compared with `CCN(CC)C(=O)[C@@]1(c2ccccc2)C[C@H]1CN` [LEVOMILNACIPRAN], `CCN(CC)C(=O)[C@@]1(c2ccccc2)C[C@H]1C(C)N` (stereo in doubt; 3a) is 280-fold higher in Ki: 8.5 nM for the first, 2400 nM for the second. The first binds more tightly here.

`CCN(CC)C(=O)[C@@]1(c2ccccc2)C[C@H]1C(N)CC(C)C` (some centres not stated) and `CCC(N)[C@H]1C[C@]1(C(=O)N(CC)CC)c1ccccc1` (stereo in doubt; form 1) cannot be ordered by Ki: over 100000 nM for the first, over 100000 nM for the second.

First: CCN(CC)C(=O)[C@@]1(c2ccccc2)C[C@H]1C(N)c1ccccc1 (some centres not stated)
Second: CCN(CC)C(=O)[C@]1(c2ccccc2)C[C@@H]1C(C)N (stereo in doubt; form 2)
The Ki of the first is higher: over 100000 nM for the first, 170 nM for the second. The second binds more tightly here.

First: CCCC(N)[C@@H]1C[C@@]1(C(=O)N(CC)CC)c1ccccc1 (some centres not stated)
Second: CCC(N)[C@@H]1C[C@@]1(C(=O)N(CC)CC)c1ccccc1 (stereo in doubt; 3b)
The Ki of the first is lower: 37000 nM for the first, over 100000 nM for the second.

Compound `C=CC(N)[C@@H]1C[C@@]1(C(=O)N(CC)CC)c1ccccc1` (some centres not stated) has a Ki of 23 nM.

Species on record: Rattus norvegicus
Assay: Ratio of 5 HT inhibition to NMDA receptor binding
Settings: not given

`CCN(CC)C(=O)[C@@]1(c2ccccc2)C[C@H]1C(N)CC(C)C` (some centres not stated) and `CCCC(N)[C@@H]1C[C@@]1(C(=O)N(CC)CC)c1ccccc1` (some centres not stated) cannot be ordered by Selectivity index: over 24 for the first, 37 for the second.

First: CCN(CC)C(=O)[C@@]1(c2ccccc2)C[C@H]1C(N)c1ccccc1 (some centres not stated)
Second: C=CC(N)[C@@H]1C[C@@]1(C(=O)N(CC)CC)c1ccccc1 (some centres not stated)
The Selectivity index of the first is higher: over 5.9 for the first, 0.14 for the second.

Target: Glutamate receptor ionotropic, NMDA 2C (Rattus norvegicus) (UniProt Q00961)
Assay: (§1) Percentage inhibition of N-methyl-D-aspartic acid (NMDA) receptor produced by oocytes
Assay type: functional, cell-based
Settings: Xenopus laevis; Oocyte; concentration not given here
How it was run: (§2)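 Xenopus oocytes injected with whole-brain mRNA from 10-day-old Wistar rats (guanidine/CsCl extraction), then two-electrode voltage-clamped with 3 M KCl-filled electrodes. Currents evoked by 30 µM NMDA plus 10 µM Gly with test agent present at different concentrations. Block of the NMDA response recorded as percent inhibition or IC50.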

Sequence of Glutamate receptor ionotropic, NMDA 2C (Rattus norvegicus) (Q00961 20-1237 limits assumed): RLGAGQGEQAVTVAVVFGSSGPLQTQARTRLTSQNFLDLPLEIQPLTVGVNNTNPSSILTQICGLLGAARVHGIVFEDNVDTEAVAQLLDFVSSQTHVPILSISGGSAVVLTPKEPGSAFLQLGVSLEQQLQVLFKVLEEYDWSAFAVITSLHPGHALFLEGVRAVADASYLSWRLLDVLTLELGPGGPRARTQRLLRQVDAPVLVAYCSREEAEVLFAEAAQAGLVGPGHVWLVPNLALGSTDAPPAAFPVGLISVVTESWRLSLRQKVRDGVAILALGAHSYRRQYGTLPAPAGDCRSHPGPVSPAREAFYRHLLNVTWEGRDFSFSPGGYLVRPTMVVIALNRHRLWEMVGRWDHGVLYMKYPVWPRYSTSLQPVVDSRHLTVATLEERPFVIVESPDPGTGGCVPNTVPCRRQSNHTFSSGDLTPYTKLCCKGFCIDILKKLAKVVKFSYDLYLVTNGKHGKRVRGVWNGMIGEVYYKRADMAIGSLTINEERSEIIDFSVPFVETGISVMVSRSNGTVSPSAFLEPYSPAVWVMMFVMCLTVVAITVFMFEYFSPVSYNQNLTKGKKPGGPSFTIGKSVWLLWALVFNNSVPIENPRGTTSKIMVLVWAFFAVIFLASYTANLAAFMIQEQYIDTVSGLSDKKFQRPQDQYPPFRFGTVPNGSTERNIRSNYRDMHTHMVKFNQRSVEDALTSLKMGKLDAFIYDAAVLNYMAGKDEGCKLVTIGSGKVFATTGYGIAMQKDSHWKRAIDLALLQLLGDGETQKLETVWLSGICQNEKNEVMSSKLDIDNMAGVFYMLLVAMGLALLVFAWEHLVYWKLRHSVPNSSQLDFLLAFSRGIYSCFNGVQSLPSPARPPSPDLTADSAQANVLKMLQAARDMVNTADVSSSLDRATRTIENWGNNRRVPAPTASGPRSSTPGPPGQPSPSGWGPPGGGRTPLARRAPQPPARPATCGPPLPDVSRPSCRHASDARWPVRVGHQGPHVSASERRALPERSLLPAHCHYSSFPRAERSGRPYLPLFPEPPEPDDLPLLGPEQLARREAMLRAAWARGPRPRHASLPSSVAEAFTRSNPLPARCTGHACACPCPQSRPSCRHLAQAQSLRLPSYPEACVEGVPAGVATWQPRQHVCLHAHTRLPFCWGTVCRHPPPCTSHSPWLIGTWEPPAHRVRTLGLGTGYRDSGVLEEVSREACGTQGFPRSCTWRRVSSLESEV

`CCN(CC)C(=O)[C@@]1(c2ccccc2)C[C@H]1CN` [LEVOMILNACIPRAN] was tested, and the inhibition was 53%.

Target: Glutamate NMDA receptor
Assay: Inhibition of [3H]-MK-801 binding to NMDA receptor from rat cerebral cortical synaptic membrane
Settings: not given

Going from `CCN(CC)C(=O)[C@@]1(c2ccccc2)C[C@H]1C(C)N` (stereo in doubt; 2a) to `CCN(CC)C(=O)[C@]1(c2ccccc2)C[C@@H]1C(C)N` (stereo in doubt; form 2), the IC50 rises from 350 nM to 19000 nM (54-fold). The first is the more potent here.

First: CCC(N)[C@@H]1C[C@@]1(C(=O)N(CC)CC)c1ccccc1 (stereo in doubt; 2b)
Second: CCCC(N)[C@@H]1C[C@@]1(C(=O)N(CC)CC)c1ccccc1 (some centres not stated)
The IC50 of the first is 5-fold lower: 200 nM for the first, 1000 nM for the second. The first is the more potent here.

Going from `CCN(CC)C(=O)[C@@]1(c2ccccc2)C[C@H]1C(N)CC(C)C` (some centres not stated) to `CCN(CC)C(=O)[C@@]1(c2ccccc2)C[C@H]1C(C)N` (stereo in doubt; 3a), the IC50 rises from 4200 nM to 6500 nM (1.5-fold). The first is the more potent here.

Going from `CCN(CC)C(=O)[C@@]1(c2ccccc2)C[C@H]1C(N)c1ccccc1` (some centres not stated) to `C=CC(N)[C@@H]1C[C@@]1(C(=O)N(CC)CC)c1ccccc1` (some centres not stated), the IC50 falls from 17000 nM to 160 nM (110-fold). The second is the more potent here.

Going from `c1ccc(C2(N3CCCCC3)CCCCC2)cc1` [PHENCYCLIDINE] to `CNC1(c2ccccc2Cl)CCCCC1=O` (configuration not stated) [KETAMINE], the IC50 rises from 9.8 nM to 610 nM (62-fold).

Target: Glutamate receptor ionotropic, NMDA 2C (Rattus norvegicus) (UniProt Q00961)
Assay: as §1
Assay type: cell-based
Settings: Xenopus laevis; Oocyte; concentration not given here
How it was run: as §2

`C[C@]12N[C@H](Cc3ccccc31)c1ccccc12` showed an inhibition of 98%.

Target: Glutamate receptor ionotropic, NMDA 2C (Rattus norvegicus, UniProt Q00961)
Assay: Concentration required to inhibit of N-methyl-D-aspartic acid (NMDA) receptor produced by oocytes
Assay type: functional, cell-based, Oocyte
Settings: not given
How it was run: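 Xenopus oocytes were injected with whole-brain mRNA from 10-day-old Wistar rats, extracted by the guanidine/CsCl method. They were two-electrode voltage-clamped with electrodes filled with 3 M KCl. Currents were evoked by 30 µM NMDA plus 10 µM Gly in the presence of test compound at different concentrations. The read-out was block of the NMDA response, given as IC50 or percent inhibition.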

Sequence of Glutamate receptor ionotropic, NMDA 2C (Q00961 whole entry): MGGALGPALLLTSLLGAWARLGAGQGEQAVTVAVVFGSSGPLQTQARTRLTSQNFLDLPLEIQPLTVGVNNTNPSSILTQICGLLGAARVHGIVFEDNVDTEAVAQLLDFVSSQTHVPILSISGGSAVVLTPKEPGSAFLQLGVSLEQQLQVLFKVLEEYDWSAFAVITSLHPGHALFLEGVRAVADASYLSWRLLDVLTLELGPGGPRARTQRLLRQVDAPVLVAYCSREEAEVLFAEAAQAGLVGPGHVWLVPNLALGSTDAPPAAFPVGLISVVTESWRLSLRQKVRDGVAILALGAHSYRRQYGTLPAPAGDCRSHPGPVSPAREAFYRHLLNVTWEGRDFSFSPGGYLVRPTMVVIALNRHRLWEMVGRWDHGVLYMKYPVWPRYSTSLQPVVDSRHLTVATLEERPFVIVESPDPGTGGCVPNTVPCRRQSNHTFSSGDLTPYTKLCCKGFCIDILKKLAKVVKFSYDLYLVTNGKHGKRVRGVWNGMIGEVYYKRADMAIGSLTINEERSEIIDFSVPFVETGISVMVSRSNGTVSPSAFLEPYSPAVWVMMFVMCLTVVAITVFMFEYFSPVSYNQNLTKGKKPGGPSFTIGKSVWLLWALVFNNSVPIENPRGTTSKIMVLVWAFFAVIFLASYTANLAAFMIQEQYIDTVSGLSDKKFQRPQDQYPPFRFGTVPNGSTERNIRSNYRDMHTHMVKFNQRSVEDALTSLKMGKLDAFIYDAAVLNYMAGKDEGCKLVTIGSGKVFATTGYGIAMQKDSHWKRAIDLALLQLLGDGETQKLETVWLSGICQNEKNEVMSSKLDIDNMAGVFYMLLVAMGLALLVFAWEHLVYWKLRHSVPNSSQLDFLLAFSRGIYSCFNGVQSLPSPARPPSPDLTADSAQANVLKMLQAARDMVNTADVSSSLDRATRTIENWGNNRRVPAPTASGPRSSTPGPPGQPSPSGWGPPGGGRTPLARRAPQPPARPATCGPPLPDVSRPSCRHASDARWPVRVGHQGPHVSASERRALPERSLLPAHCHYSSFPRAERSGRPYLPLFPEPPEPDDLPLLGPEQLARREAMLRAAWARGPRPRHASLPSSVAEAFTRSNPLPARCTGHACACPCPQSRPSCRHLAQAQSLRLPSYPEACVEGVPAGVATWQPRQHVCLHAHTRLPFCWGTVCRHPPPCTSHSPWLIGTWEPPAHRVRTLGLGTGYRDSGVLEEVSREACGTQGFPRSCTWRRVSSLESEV

`CCN(CC)C(=O)[C@@]1(c2ccccc2)C[C@H]1C(C)N` (stereo in doubt; 2a) and `CCC(N)[C@@H]1C[C@@]1(C(=O)N(CC)CC)c1ccccc1` (stereo in doubt; 2b) are within 1.5-fold of each other in IC50: 2300 nM for the first, 2200 nM for the second.

`CCC(N)[C@H]1C[C@]1(C(=O)N(CC)CC)c1ccccc1` (stereo in doubt; form 1) gave an IC50 of 39000 nM.
